Source: PubChem BioAssay (several laboratories)
UPR CHOP act: apoptotic UPR (CHOP) activation; CHO-CHOP luciferase reporter, luminescence; percent of tunicamycin response over DMSO baseline; activation, % at 10 µM; hit rate 0.34% among 330,000; AID 449763;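 active means at 10 µM dose, activation of 40% or more, normalized to positive control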;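 further: 100% = tunicamycin at 10 µg/mL and 0% = DMSO alone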
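Assay system: CHO cells with stable CHOP pathway luciferase reporter; Buffer or medium: F12 plus 10% serum; Times: 16-18 h cell attachment, then 6 h compound exposure, 37 °C; Signal: luciferase luminescence; Read-out basis: percent activation relative to tunicamycin control; Control set: tunicamycin high control, DMSO low control.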
UPR XBP1 act: activators of adaptive arm of unfolded protein response (XBP1); CHO-XBP1 luciferase reporter, IRE1-XBP1 UPR activation, luminescence; percent of tunicamycin response, DMSO as zero; hit rate 0.33% among 330,000; activation, % at 20 µM;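 active means versus positive control, 20 µM dose yields 30% or more activation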;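 further: 100% = tunicamycin at 10 µg/mL and 0% = DMSO only wells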
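Material – CHO cell line with stable XBP1 luciferase reporter · Buffer or medium – F12 plus 10% FBS · Compound – single point, 20 µM final compound, 1% DMSO · Schedule – 16-18 h cell attachment at 37 °C, then 6 h compound exposure · Signal – Steady-Glo luminescence read · Benchmarks – high control tunicamycin 10 µg/mL final, low control DMSO vehicle only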
CHOP inh: blocks CHOP induction under ER stress; CHO-K1 CHOP-promoter luciferase, tunicamycin-induced, 15-18 h; inhibition, % at 10 µM; hit rate 3.8% among 220,000;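 active means compounds that reduced the stress-induced luciferase reporter signal by more than about 70% of percent inhibition, limit read from the data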;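 further: 0% = tunicamycin plus vehicle and 100% = wells without tunicamycin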
NOD2 RIPK2 PPI: blocks binding of human NOD2 to RIPK2; O43353; CHO BLA complementation NOD2-RIPK2, CCF4 ratio; inhibition, % at 4.98 µM; hit rate 0.38% among 360,000; in the data active means inhibition above about 21%;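 further: 0% = vehicle only and 100% = reference blocker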
TLR4 MyD88 comp: inhibitors of human TLR4-MyD88 binding; hit rate 0.18% among 200,000; AID 861; HeLa CL3-4 TLR4/MyD88 BLA complementation, FRET ratio; O00206+Q99836; inhibition, % at 8.4 µM; in the data active means inhibition above about 25%;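 further: 0% = vehicle and 100% = reference inhibitor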
TLR9-MyD88 inh: blocks human TLR9 binding to MyD88; hit rate 0.21% among 340,000; CHO BLA complementation TLR9-MyD88, CCF4 FRET ratio; inhibition, % at 4.98 µM;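 active means inhibition above the mean over all tested compounds plus 3 SD, cut at about 21% in these data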;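 further: 0% = DMSO only wells and 100% = clavulanate BLA inhibitor control wells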
Target sequence (Q99836 whole entry, looked up): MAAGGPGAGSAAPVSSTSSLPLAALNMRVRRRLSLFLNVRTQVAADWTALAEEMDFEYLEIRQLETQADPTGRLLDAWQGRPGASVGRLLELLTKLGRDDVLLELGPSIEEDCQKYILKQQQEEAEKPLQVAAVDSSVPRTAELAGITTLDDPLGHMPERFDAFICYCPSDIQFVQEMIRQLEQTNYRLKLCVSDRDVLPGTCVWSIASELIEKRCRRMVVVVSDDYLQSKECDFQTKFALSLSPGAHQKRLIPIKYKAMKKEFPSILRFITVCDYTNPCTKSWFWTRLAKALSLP
Target sequence (Q9NR96 whole entry, looked up): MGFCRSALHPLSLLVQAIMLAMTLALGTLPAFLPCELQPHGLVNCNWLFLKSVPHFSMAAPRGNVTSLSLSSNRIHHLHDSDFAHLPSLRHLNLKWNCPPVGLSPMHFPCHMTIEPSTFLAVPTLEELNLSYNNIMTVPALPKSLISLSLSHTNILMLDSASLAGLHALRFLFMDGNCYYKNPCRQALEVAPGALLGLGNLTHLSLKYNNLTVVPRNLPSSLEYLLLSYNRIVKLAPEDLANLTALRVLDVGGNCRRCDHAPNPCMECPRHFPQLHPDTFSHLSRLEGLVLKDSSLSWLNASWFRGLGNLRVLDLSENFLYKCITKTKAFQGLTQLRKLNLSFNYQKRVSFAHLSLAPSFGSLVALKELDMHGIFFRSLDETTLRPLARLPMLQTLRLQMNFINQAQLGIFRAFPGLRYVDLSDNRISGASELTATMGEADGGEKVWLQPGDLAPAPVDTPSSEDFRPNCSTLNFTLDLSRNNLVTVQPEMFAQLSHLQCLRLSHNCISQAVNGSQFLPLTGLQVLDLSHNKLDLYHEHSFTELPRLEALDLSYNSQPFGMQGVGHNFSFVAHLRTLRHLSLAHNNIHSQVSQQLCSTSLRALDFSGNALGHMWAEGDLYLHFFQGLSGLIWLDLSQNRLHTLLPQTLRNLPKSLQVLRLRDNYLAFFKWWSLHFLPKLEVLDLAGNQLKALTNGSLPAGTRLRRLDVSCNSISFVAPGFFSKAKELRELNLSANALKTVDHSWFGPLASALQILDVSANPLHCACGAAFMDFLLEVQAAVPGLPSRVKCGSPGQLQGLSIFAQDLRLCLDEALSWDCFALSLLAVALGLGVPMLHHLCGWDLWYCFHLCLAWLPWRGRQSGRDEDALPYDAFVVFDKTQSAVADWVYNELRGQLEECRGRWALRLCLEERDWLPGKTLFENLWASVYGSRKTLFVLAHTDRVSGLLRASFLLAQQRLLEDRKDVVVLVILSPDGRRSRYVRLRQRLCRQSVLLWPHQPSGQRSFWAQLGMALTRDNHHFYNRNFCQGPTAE
Numbers without * were called inactive; . = not tested or not shown. This is one part of a sample in which hits are shown more often than they occur.

SMILES	UPR CHOP act	UPR XBP1 act	CHOP inh	NOD2 RIPK2 PPI	TLR4 MyD88 comp	TLR9-MyD88 inh
Cc1ccc(C)c(NC(=O)C2CC=CCC2C(=O)O)c1 (centres undefined)	-1	1	20	-4	4	-2
Cc1ccc2nc(C(Cl)(Cl)Cl)nc(N/N=C/c3ccncc3)c2c1	0	-1	72*	-11	-14	0
CCOC(=O)c1c(NC(=O)CN(CC)CC)sc2c1CCN(C(=O)OCC)C2	0	0	75*	7	-5	1
COc1ccc(N=C/C=C2/C=C(c3ccccc3)OC(C)(C)O2)cc1	1	-2	94*	-6	10	-2
O=C(/C=C/c1ccccc1)NC(=S)Nc1ccc2c3c(cccc13)CC2	-2	-6	75*	-8	2	-12
COC(=O)Cc1ccc(NC(=O)c2ccc(C(C)(C)C)cc2)cc1	-4	-3	72*	15	6	-2
Cc1cccc(N2CCN(C(=O)Cc3cn(C)c4ccccc34)CC2)c1C	0	0	82*	-6	-2	5
O=C(NCc1nc2ccccc2[nH]1)c1cccc(S(=O)(=O)N2CCCC2)c1	-1	-1	-5	-13	1	-1
O=C(CNC(=O)c1cnccn1)Nc1ccc(F)c(F)c1F	0	-2	-1	-1	1	-1
CCOC(=O)/C=C/C(=O)Nc1cccc([N+](=O)[O-])c1	1	-10	48	9	14	5
O=C(CN1C(=O)CSc2ncccc21)Nc1ccccc1F	0	-2	.	2	.	4
Cc1ccc(Cl)cc1N1CCN(C(=O)c2cc3c(=O)n(C)c4ccccc4c3n2C)CC1	6	8	88*	-4	-11	14
COc1cccc(/C=N/N2CCN(c3ccccc3OC)CC2)c1	1	3	76*	10	0	-3
O=C(Oc1cccc(Nc2ncnc3ccccc23)c1)c1ccccc1Cl	5	1	87*	0	-7	-6
CC(C)c1cccc(-c2ccc3c(c2)S(=O)(=O)c2cccc(C(=O)NCc4ccccc4)c2C3=O)c1	22	16	.	-6	.	3
Cc1ccc(O)c(Cn2nnc3ccccc32)c1	1	0	.	-4	.	-1
COC(=O)c1ccc2c(=O)n(Cc3ccco3)c(SCC(=O)Nc3ccc(C)c(Cl)c3)nc2c1	40	38*	30	-8	5	6
CCCCCCc1nc2ccccc2c(=O)n1NC(=O)c1c(O)c2cccc3c2n(c1=O)CCC3	.	.	85*	.	-16	.
O=C1/C(=C/N(C(=O)c2ccco2)c2ccc(Cl)cc2)Sc2ccccc21	.	.	88*	1	-3	-7
Cc1ccc2nc(NC(=O)c3ccc4c(c3)OCO4)sc2c1	5	3	93*	-5	15	-8
Cn1cc([N+](=O)[O-])c(C(=O)Nc2cc(Oc3ccccc3)cc([N+](=O)[O-])c2)n1	.	.	-36	3	7	6
Cc1cc(=O)oc2cc(NC(=O)C3COc4ccccc4O3)ccc12 (centres undefined)	4	0	89*	12	-7	-1
COc1ccc(-c2ccc(N3C(c4cc(OC)cc(OC)c4)=Cc4ccc(OC)cc4C3CC(C)=O)cc2)cc1 (centres undefined)	.	.	.	13	.	.
Cc1ccc(-c2nc3ccccc3o2)cc1NC(=O)c1ccc2c(c1)OCO2	3	-1	87*	-8	5	-6
COC(=O)c1sccc1NC(=O)c1cc(-c2ccc(C)cc2)nc2ccccc12	1	0	-24	-8	7	2
SMILES	UPR CHOP act	UPR XBP1 act	CHOP inh	NOD2 RIPK2 PPI	TLR4 MyD88 comp	TLR9-MyD88 inh
COc1ccccc1N1CCN(c2ccc3ccccc3n2)CC1	1	-10	.	0	.	-5
CCN=c1scc(-c2ccc(F)cc2)n1/N=C/c1ccccn1	3	10	5	4	-13	-5
CCOC(=O)n1c(=O)n(Cc2ccc(Cl)c(Cl)c2)c2ccccc21	0	-2	81*	-8	8	1
C/C(=N\NC(=O)COc1ccc(C(C)(C)C)cc1)c1ccc2c(c1)OCCO2	2	-2	52	5	-14	1
O=C(NC(=S)Nc1nc(-c2ccccc2)cs1)c1cccs1	3	0	74*	3	-4	2
O=C(/C=C/c1ccco1)NC(=S)Nc1nc(-c2ccc3ccccc3c2)cs1	0	13	-49	8	-11	5
O=C(CN(c1ccc(Cl)c(C(F)(F)F)c1)S(=O)(=O)c1ccccc1)N/N=C/c1cccc2c1OCCO2	1	-2	73*	-15	-3	2
O=C(Nc1cc(F)cc(F)c1)c1sc(Cl)nc1-c1ccccc1	2	0	75*	18	-6	3
COCOCCn1cc(CN2CCS(=O)(=O)N(Cc3ccc(-c4cccc(N(C)C)c4)cc3)C(C(C)C)C2=O)nn1 (centres undefined)	.	.	.	-8	.	4
CC(=O)c1ccccc1OCC(O)CN1CCN(C(c2ccccc2)c2ccccc2)CC1 (centres undefined)	0	-2	75*	3	2	0
Clc1ccc(N=c2ssnc2Cl)nc1	7	13	103*	1	0	8
O=C(NCCc1ccccc1)C(=O)NCC1OCCN1S(=O)(=O)c1cc(F)ccc1F (centres undefined)	1	1	.	3	.	8
CCOc1ccc(C(=O)Nc2ccccc2-c2ccccc2)cc1Cl	-3	-2	81*	-1	2	-2
COc1ccc(CC(=O)N/N=C/c2sccc2C)cc1	0	-1	.	-3	.	1
COc1cc(C)ccc1OCCOc1ccccc1Cl	7	2	76*	-1	3	-17
OC(COc1cccc2ccccc12)CN1CCN(c2ccc(Cl)cc2)CC1 (centres undefined)	-1	2	38	-16	.	8
CC1=NS(=O)(=O)NC(C)(C)C1	.	.	.	6	.	6
CC(C)CCOc1cccc(OCC(=O)O)c1	-1	-1	86*	1	4	-5
Cc1[nH]n(C(N)=S)c(=O)c1N=Nc1cccc([N+](=O)[O-])c1C	4	-2	.	-14	.	-1
CC(C)C[C@@H](CN)NC(=O)c1nc[nH]c1C(=O)N[C@@H](CC(C)C)C(=O)CNC[C@H](C)NC(=O)c1nc[nH]c1C(=O)N[C@@H](C)C(=O)O	.	.	.	-6	.	0
CCCCc1nc(N2CCOCC2)c(C#N)c2c1COC(C)(C)C2	0	-1	1	3	-8	-4
